Results published in ChEMBL document CHEMBL4196121, “Meridianin D Analogues Display Antibiofilm Activity against MRSA and Increase Colistin Efficacy in Gram-Negative Bacteria” (ACS Med Chem Lett, 2018).
pEC50, pIC50: −log10 of the molar value. Calls of active or inactive are those of the source. No cut-off for these calls is given here.

Tests used:
Acinetobacter baumannii [1] = assay: Antibacterial activity against Acinetobacter baumannii ATCC 17978 after 16 hrs by broth microdilution assay; assay type: organism-based
Klebsiella pneumoniae [2] = assay: Antibacterial activity against Klebsiella pneumoniae isolate C3 after 16 hrs by broth microdilution assay; details: for MIC: […]
Staphylococcus aureus [3] = assay: Potentiation of vancomycin-induced antibacterial activity against methicillin-resistant Staphylococcus aureus ATCC 43300 assessed as dispersion of preformed biofilm after 24 hrs by crystal violet staining based method; assay type: functional, organism-based; details: ATCC 43300, 24 h
Staphylococcus aureus [4] = assay: Effect on planktonic growth of methicillin-resistant Staphylococcus aureus ATCC 43300 at 60 uM after 16 hrs by broth microdilution assay; assay type: organism-based
Klebsiella pneumoniae [5] = assay: Antibacterial activity against Klebsiella pneumoniae isolate B9 after 16 hrs by broth microdilution assay; details: in vivo
Staphylococcus aureus [6] = assay: Antibiofilm activity against methicillin-resistant Staphylococcus aureus ATCC 43300 assessed induction of dispersion of preformed biofilm after 24 hrs by crystal violet staining based method; assay type: functional, organism-based; details: ATCC 43300, 24 h
Acinetobacter baumannii [7] = assay: Antibacterial activity against Acinetobacter baumannii isolate 4106 after 16 hrs by broth microdilution assay; assay type: organism-based
Klebsiella pneumoniae [8] = assay: Antibacterial activity against Klebsiella pneumoniae ATCC 2146 expressing NDM1 gene after 16 hrs by broth microdilution assay; assay type: organism-based; details: for Activity: in vitro; for MIC: […]
Staphylococcus aureus [9] = assay: Antibacterial activity against methicillin-resistant Staphylococcus aureus ATCC 43300 after 16 hrs by broth microdilution assay; assay type: functional; details: ATCC 43300, 16 h
Staphylococcus aureus [10] = assay: Antibiofilm activity against methicillin-resistant Staphylococcus aureus ATCC 43300 at < 60 uM after 16 hrs by broth microdilution assay; assay type: functional, organism-based
Acinetobacter baumannii [11] = assay: Antibacterial activity against Acinetobacter baumannii isolate 5075 after 16 hrs by broth microdilution assay; assay type: organism-based
Acinetobacter baumannii [12] = assay: Antibacterial activity against Acinetobacter baumannii isolate 3941 after 16 hrs by broth microdilution assay; assay type: organism-based
Acinetobacter baumannii [13] = assay: Antibacterial activity against Acinetobacter baumannii ATCC 19606 after 16 hrs by broth microdilution assay; assay type: organism-based, ATCC 19606 = CIP 70.34 = JCM 6841; details: for MIC: […]
Escherichia coli [14] = assay: Antibacterial activity against Escherichia coli ATCC 25922 after 16 hrs by broth microdilution assay; assay type: organism-based
Klebsiella pneumoniae [15] = assay: Potentiation of colistin-induced antimicrobial activity against Klebsiella pneumoniae ATCC 2146 expressing NDM1 gene assessed as fold reduction in colistin MIC after 16 hrs by broth microdilution assay; assay type: functional
Outline: (§1)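 Analogue at a fixed 60 μM unless otherwise noted, combined with colistin against the Gram-negative strain. Potentiation is read as the fold reduction in colistin MIC relative to colistin alone. A. baumannii 3941/4106 and K. pneumoniae C3/B9 are primary clinical isolates with genomically encoded colistin resistance.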

Acinetobacter baumannii [16] = assay: Potentiation of colistin-induced antimicrobial activity against Acinetobacter baumannii ATCC 17978 assessed as fold reduction in colistin MIC after 16 hrs by broth microdilution assay; assay type: functional; outline: as §1
Acinetobacter baumannii [17] = assay: Potentiation of colistin-induced antimicrobial activity against Acinetobacter baumannii ATCC 17978 expressing mcr1 gene assessed as fold reduction in colistin MIC after 16 hrs by broth microdilution assay; assay type: functional; outline: as §1
Escherichia coli [18] = assay: Potentiation of colistin-induced antimicrobial activity against Escherichia coli ATCC 25922 assessed as fold reduction in colistin MIC after 16 hrs by broth microdilution assay; assay type: functional; outline: as §1
Klebsiella pneumoniae [19] = assay: Potentiation of colistin-induced antimicrobial activity against Klebsiella pneumoniae isolate C3 assessed as fold reduction in colistin MIC after 16 hrs by broth microdilution assay; assay type: functional; outline: as §1
Staphylococcus aureus [20] = assay: Inhibition of biofilm formation in methicillin-resistant Staphylococcus aureus ATCC 43300 after 24 hrs by crystal violet staining based method; assay type: functional, organism-based; details: ATCC 43300, 24 h
Outline: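 Read-out is the IC50, taken as the compound concentration that inhibits 50% of MRSA 43300 biofilm formation.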

Acinetobacter baumannii [21] = assay: Antibacterial activity against Acinetobacter baumannii ATCC 17978 expressing mcr1 gene after 16 hrs by broth microdilution assay; assay type: organism-based; details: in vitro
Klebsiella pneumoniae [22] = assay: Potentiation of colistin-induced antimicrobial activity against Klebsiella pneumoniae isolate B9 assessed as fold reduction in colistin MIC after 16 hrs by broth microdilution assay; assay type: functional; outline: as §1
Klebsiella pneumoniae [23] = assay: Potentiation of colistin-induced antimicrobial activity against Klebsiella pneumoniae isolate B9 after 16 hrs in presence of 0.01% triton X-100 by broth microdilution assay; assay type: functional, organism-based
Klebsiella pneumoniae [24] = assay: Potentiation of colistin-induced antimicrobial activity against Klebsiella pneumoniae isolate B9 after 16 hrs by broth microdilution assay; assay type: functional, organism-based; outline: as §1
Acinetobacter baumannii [25] = assay: Potentiation of colistin-induced antimicrobial activity against Acinetobacter baumannii ATCC 19606 assessed as fold reduction in colistin MIC after 16 hrs by broth microdilution assay; assay type: functional, ATCC 19606 = CIP 70.34 = JCM 6841; outline: as §1
Acinetobacter baumannii [26] = assay: Potentiation of colistin-induced antimicrobial activity against Acinetobacter baumannii isolate 4106 assessed as fold reduction in colistin MIC after 16 hrs by broth microdilution assay; assay type: functional; outline: as §1
Escherichia coli [27] = assay: Antibacterial activity against Escherichia coli ATCC 25922 expressing mcr1 gene after 16 hrs by broth microdilution assay; assay type: organism-based; details: in vitro
Acinetobacter baumannii [28] = assay: Potentiation of colistin-induced antimicrobial activity against Acinetobacter baumannii isolate 3941 after 16 hrs by broth microdilution assay; assay type: functional, organism-based; outline: as §1
Escherichia coli [29] = assay: Potentiation of colistin-induced antimicrobial activity against Escherichia coli ATCC 25922 expressing mcr1 gene assessed as fold reduction in colistin MIC after 16 hrs by broth microdilution assay; assay type: functional; outline: as §1
Acinetobacter baumannii [30] = assay: Potentiation of colistin-induced antimicrobial activity against Acinetobacter baumannii isolate 4106 after 16 hrs in presence of 0.01% triton X-100 by broth microdilution assay; assay type: functional, organism-based
Acinetobacter baumannii [31] = assay: Potentiation of colistin-induced antimicrobial activity against Acinetobacter baumannii isolate 5075 assessed as fold reduction in colistin MIC after 16 hrs by broth microdilution assay; assay type: functional; outline: as §1
Enterococcus faecium = assay: Antibacterial activity against vancomycin-resistant Enterococcus faecium ATCC 51559 after 16 hrs by broth microdilution assay; assay type: functional; details: ATCC 51559, 16 h
Staphylococcus aureus [32] = assay: Antibacterial activity against methicillin-resistant Staphylococcus aureus ATCC 6538 after 16 hrs by broth microdilution assay; assay type: functional; details: ATCC 6538, 16 h
Staphylococcus aureus [33] = assay: Antibacterial activity against methicillin-resistant Staphylococcus aureus ATCC 1556 after 16 hrs by broth microdilution assay; assay type: functional; details: ATCC 1556, 16 h
Staphylococcus aureus [34] = assay: Antibiofilm activity against methicillin-resistant Staphylococcus aureus ATCC 43300 assessed as dispersion of preformed biofilm at 80 uM after 24 hrs by crystal violet staining based method relative to control; assay type: functional

Row | SMILES | Activity (Acinetobacter baumannii [1]) | Activity (Klebsiella pneumoniae [2]) | pEC50 (Staphylococcus aureus [3]) | Activity (Staphylococcus aureus [4]) | pEC50 (Staphylococcus aureus [6]) | MIC (Staphylococcus aureus [9]) | MIC (Acinetobacter baumannii [1]) | MIC (Escherichia coli [14]) | MIC (Klebsiella pneumoniae [2]) | fold change (FC) (Klebsiella pneumoniae [19]) | pIC50 (Staphylococcus aureus [20]) | MIC (Acinetobacter baumannii [21]) | MIC (Klebsiella pneumoniae [5]) | MIC (Acinetobacter baumannii [7]) | fold change (FC) (Acinetobacter baumannii [25]) | MIC (Klebsiella pneumoniae [8]) | MIC (Acinetobacter baumannii [11]) | MIC (Escherichia coli [27]) | MIC (Acinetobacter baumannii [12]) | MIC (Acinetobacter baumannii [13]) | other results
1 | Cl.Nc1nc(-c2c[nH]c3ccc(Br)cc23)c[nH]1 | Toxic | Toxic | < 4.00 | Toxic | 3.99 | 25 µM | – | – | – | – | – | – | – | – | – | – | – | – | – | – | Activity (Klebsiella pneumoniae [5]): Toxic; Activity (Acinetobacter baumannii [7]): Toxic; Activity (Klebsiella pneumoniae [8]): Toxic; Activity (Staphylococcus aureus [10]): inactive; Activity (Acinetobacter baumannii [11]): Toxic; Activity (Acinetobacter baumannii [12]): Toxic; Activity (Acinetobacter baumannii [13]): Toxic
2 | CCNc1nccc(-c2c[nH]c3ccc(Br)cc23)n1.Cl | – | – | 4.18 | – | 4.12 | 50 µM | > 200 µM | > 200 µM | > 200 µM | 512 | 4.61 | > 200 µM | > 200 µM | > 200 µM | 16 | > 200 µM | > 200 µM | > 200 µM | > 200 µM | > 200 µM | fold change (FC) (Klebsiella pneumoniae [15]): 16; fold change (FC) (Acinetobacter baumannii [16]): 16; fold change (FC) (Acinetobacter baumannii [17]): 128; fold change (FC) (Escherichia coli [18]): 8; fold change (FC) (Klebsiella pneumoniae [22]): 512; Activity (Klebsiella pneumoniae [23]): inactive; Activity (Klebsiella pneumoniae [24]): Active; fold change (FC) (Acinetobacter baumannii [26]): 512; Activity (Acinetobacter baumannii [28]): Active; fold change (FC) (Escherichia coli [29]): 16; Activity (Acinetobacter baumannii [30]): inactive; fold change (FC) (Acinetobacter baumannii [31]): 16
3 | CNc1nccc(-c2c[nH]c3ccc(Br)cc23)n1.Cl | – | – | 4.15 | – | 4.14 | 100 µM | > 200 µM | > 200 µM | > 200 µM | 512 | 4.54 | > 200 µM | > 200 µM | > 200 µM | 16 | > 200 µM | > 200 µM | > 200 µM | > 200 µM | > 200 µM | Activity (Klebsiella pneumoniae [24]): Active
4 | Cl.Nc1nc(-c2c[nH]c3cc(Br)ccc23)c[nH]1 | Toxic | Toxic | < 4.00 | Toxic | 4.00 | 25 µM | – | – | – | – | – | – | – | – | – | – | – | – | – | – | Activity (Klebsiella pneumoniae [5]): Toxic; Activity (Acinetobacter baumannii [7]): Toxic; Activity (Klebsiella pneumoniae [8]): Toxic; Activity (Staphylococcus aureus [10]): inactive; Activity (Acinetobacter baumannii [11]): Toxic; Activity (Acinetobacter baumannii [12]): Toxic; Activity (Acinetobacter baumannii [13]): Toxic
5 | Brc1ccc2[nH]cc(-c3ccnc(NCc4ccccc4)n3)c2c1.Cl | – | – | < 4.10 | – | < 4.10 | 6.25 µM | > 200 µM | > 200 µM | > 200 µM | 512 | 5.02 | > 200 µM | > 200 µM | > 200 µM | 16 | > 200 µM | > 200 µM | > 200 µM | > 200 µM | > 200 µM | fold change (FC) (Acinetobacter baumannii [16]): 16; MIC (Enterococcus faecium): 25 µM; Activity (Klebsiella pneumoniae [23]): inactive; MIC (Staphylococcus aureus [32]): 6.25 µM; Activity (Acinetobacter baumannii [28]): Active; Activity (Acinetobacter baumannii [30]): inactive; MIC (Staphylococcus aureus [33]): 6.25 µM; Activity (Staphylococcus aureus [34]): 26.2%
